# Experimental data published in ChEMBL document CHEMBL1143270, “Identification of amidoheteroaryls as potent inhibitors of mutant (V600E) B-Raf kinase with in vivo activity” (Bioorg Med Chem Lett, 2009).
# What was measured:
# Format in all cases: ADME, organism-based
# [1] = Half life in Wistar rat at 3 mg/kg, iv and 10 mg/kg, po; settings: in vivo
# [2] = Volume of distribution at steady state in Wistar rat at 3 mg/kg, iv and 10 mg/kg, po; settings: in vivo, read-out: Vdss
# [3] = Clearance in Wistar rat at 3 mg/kg, iv and 10 mg/kg, po; settings: in vivo
# [4] = Bioavailability in Wistar rat at 3 mg/kg, iv and 10 mg/kg, po; settings: in vivo
# Outline: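 Male Han Wistar rats. The iv dose was given as a DMA/PEG/saline (40/40/20) solution and the po dose as a 0.1% HPMC suspension.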
SMILES,half-life [1] [min],Vd [2] [L/kg],clearance [3] [mL/min/kg],bioavailability [4] [%]
COc1cncc(NC(=O)c2cc(NC(=O)c3cccc(C(C)(C)C#N)c3)ccc2C)c1,30,1.7,56,
CNc1ccc(NC(=O)c2cc(NC(=O)c3cccc(C(C)(C)C#N)c3)ccc2C)cn1,36,1.7,53.5,15
Cc1ccc(NC(=O)c2cccc(C(C)(C)C#N)c2)cc1C(=O)Nc1cncc(Cl)c1,54,3.1,60,45
Cc1ccc(NC(=O)c2cccc(C(C)(C)C#N)c2)cc1C(=O)Nc1cnc(N)c(Cl)c1,60,0.8,9.5,30
Nc1ncc(NC(=O)c2cc(NC(=O)c3cccc(C(F)(F)F)c3)ccc2Cl)cc1Cl,84,1.2,11,96
Cc1ccc(NC(=O)c2cccc(C(C)(C)C#N)c2)cc1C(=O)Nc1cccnc1,96,2.5,42.5,17
CC(=O)Nc1ccc(NC(=O)c2cc(NC(=O)c3cccc(C(C)(C)C#N)c3)ccc2C)cn1,42,2.7,64,10
Cc1ccc(NC(=O)c2cc(NC(=O)c3cccc(C(C)(C)C#N)c3)ccc2C)cn1,48,2.9,47.5,73
Cc1ccc(NC(=O)c2cccc(C(F)(F)F)c2)cc1C(=O)Nc1cnc(N)c(Cl)c1,96,1,8,78
Cc1ccc(NC(=O)c2cccc(C(C)(C)C#N)c2)cc1C(=O)Nc1ccc(N)nc1,36,2.3,75.5,
Cc1cncc(NC(=O)c2cc(NC(=O)c3cccc(C(C)(C)C#N)c3)ccc2C)c1,48,1.4,32.5,4
